“And” between values parts separate entries of the source, which are not always exact repeats. Equal values may be shown once.
Tests used:
[1] = Partition coefficient (logP); assay type: physicochemical; conditions: octanol/water
Method in brief: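 log P(o/w) (octanol/water) estimated by a reversed-phase HPLC method.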

[2] = molecular target: T1, Progesterone receptor (Homo sapiens) (UniProt P06401); experiment: Binding selectivity index as the ratio of RBA value to that of NSB value.
T1 sequence (whole entry): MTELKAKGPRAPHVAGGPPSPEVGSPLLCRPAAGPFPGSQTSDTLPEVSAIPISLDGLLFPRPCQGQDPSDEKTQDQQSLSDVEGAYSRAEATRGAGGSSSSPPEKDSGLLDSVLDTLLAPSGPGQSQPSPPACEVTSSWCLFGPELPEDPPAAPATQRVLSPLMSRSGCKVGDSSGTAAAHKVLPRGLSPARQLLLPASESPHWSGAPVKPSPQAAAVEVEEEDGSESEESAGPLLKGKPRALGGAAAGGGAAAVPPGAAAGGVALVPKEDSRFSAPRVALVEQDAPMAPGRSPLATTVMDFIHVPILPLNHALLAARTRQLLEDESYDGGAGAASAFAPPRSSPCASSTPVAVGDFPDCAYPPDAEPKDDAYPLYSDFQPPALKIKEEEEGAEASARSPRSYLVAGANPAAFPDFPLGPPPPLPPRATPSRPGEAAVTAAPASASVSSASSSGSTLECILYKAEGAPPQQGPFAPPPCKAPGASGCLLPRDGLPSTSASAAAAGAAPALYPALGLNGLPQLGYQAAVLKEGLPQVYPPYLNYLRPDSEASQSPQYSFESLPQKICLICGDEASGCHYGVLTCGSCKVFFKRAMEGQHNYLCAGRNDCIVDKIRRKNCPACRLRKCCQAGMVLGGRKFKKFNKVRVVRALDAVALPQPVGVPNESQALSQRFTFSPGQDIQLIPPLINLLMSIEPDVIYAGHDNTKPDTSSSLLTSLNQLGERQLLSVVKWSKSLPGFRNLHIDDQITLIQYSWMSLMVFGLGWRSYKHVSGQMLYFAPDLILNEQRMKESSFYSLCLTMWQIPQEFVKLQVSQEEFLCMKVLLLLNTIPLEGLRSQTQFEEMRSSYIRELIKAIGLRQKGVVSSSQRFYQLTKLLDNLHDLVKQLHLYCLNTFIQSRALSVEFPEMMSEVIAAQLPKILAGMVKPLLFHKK
Method in brief: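 BSI calculated as the ratio of RBA to NSB.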

[3] = molecular target: T1, Progesterone receptor (Homo sapiens); experiment: Nonspecific binding affinity against progesterone receptor was estimated relative to compound R5020
[4] = molecular target: T1, Progesterone receptor (Homo sapiens); experiment: Relative binding affinity against progesterone receptor at 0 degree Celsius determined in a competitive radiometric binding assay (R5020=100%).
Method in brief: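 Competitive radiometric binding at 0 °C against tritium-labeled R5020 as the standard (RBA = 100). Values are the average of two experiments.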

Rattus norvegicus [5] = species: Rattus norvegicus; experiment: Tissue biodistribution into estrogen-primed immature female rat muscle at 1 hr time interval; assay type: ADME, organism-based; conditions: in vivo
Method in brief: (§1)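 Immature female Sprague-Dawley rats (25 days old, ≈50 g, five per time point) primed with estradiol, 5 μg sc daily for 2 days in 50% ethanol/sunflower seed oil, used 24 h after the last injection. The 18F-labeled ligand was given iv by tail vein in 10% ethanol/saline. Decapitated at 1 or 3 h; blood and organs weighed and gamma-counted. Reported as %ID/g ± SD, n = 5.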

Rattus norvegicus [6] = species: Rattus norvegicus; experiment: Tissue biodistribution into estrogen-primed immature female rat kidney at 1 hr time interval; assay type: ADME, organism-based; conditions: in vivo; method in brief: as §1
Rattus norvegicus [7] = species: Rattus norvegicus; experiment: Tissue biodistribution into estrogen-primed immature female rat liver at 1 hr time interval; assay type: ADME, organism-based; conditions: in vivo; method in brief: as §1
Rattus norvegicus [8] = species: Rattus norvegicus; experiment: Tissue biodistribution into estrogen-primed immature female rat lung at 1 hr time interval; assay type: ADME, organism-based; conditions: in vivo; method in brief: as §1
Rattus norvegicus [9] = species: Rattus norvegicus; experiment: Tissue biodistribution into estrogen-primed immature female rat ovaries at 1 hr time interval; assay type: ADME, organism-based, Female gonad; conditions: in vivo; method in brief: as §1
Rattus norvegicus [10] = species: Rattus norvegicus; experiment: Tissue biodistribution into estrogen-primed immature female rat uterus at 1 hr time interval; assay type: ADME, organism-based; conditions: in vivo; method in brief: as §1
Rattus norvegicus [11] = species: Rattus norvegicus; experiment: Tissue biodistribution into estrogen-primed immature female rat uterus/blood at 1 hr time interval; assay type: ADME, organism-based; conditions: in vivo; method in brief: as §1
Rattus norvegicus [12] = species: Rattus norvegicus; experiment: Tissue biodistribution into estrogen-primed immature female rat fat at 1 hr time interval; assay type: ADME, organism-based, Adipose tissue; conditions: in vivo; method in brief: as §1
Rattus norvegicus [13] = species: Rattus norvegicus; experiment: Tissue biodistribution into estrogen-primed immature female rat uterus/muscle at 1 hr time interval; assay type: ADME, organism-based; conditions: in vivo
Rattus norvegicus [14] = species: Rattus norvegicus; experiment: Tissue biodistribution into estrogen-primed immature female rat blood at 1 hr time interval; assay type: ADME, organism-based; conditions: in vivo; method in brief: as §1
Rattus norvegicus [15] = species: Rattus norvegicus; experiment: Tissue biodistribution into estrogen-primed immature female rat bone at 1 hr time interval; assay type: ADME, organism-based, Bone element; conditions: in vivo; method in brief: as §1
Rattus norvegicus [16] = species: Rattus norvegicus; experiment: Tissue biodistribution into estrogen-primed immature female rat brain at 1 hr time interval; assay type: ADME, organism-based; conditions: in vivo; method in brief: as §1

Structure (SMILES) | logP ([1]; read-out: logP) | BSI [2] | NSB [3] | RBA [4] | Injected dose/g (Rattus norvegicus [5]) [%] | Injected dose/g (Rattus norvegicus [6]) [%] | Injected dose/g (Rattus norvegicus [7]) [%] | Injected dose/g (Rattus norvegicus [8]) [%] | Injected dose/g (Rattus norvegicus [9]) [%] | Injected dose/g (Rattus norvegicus [10]) [%] | Uterus to blood concentration ratio (Rattus norvegicus [11]) [%] | Injected dose/g (Rattus norvegicus [12]) [%] | Uterus to muscle uptake ratio (Rattus norvegicus [13]) [%] | Injected dose/g (Rattus norvegicus [14]) [%] | Injected dose/g (Rattus norvegicus [15]) [%] | Injected dose/g (Rattus norvegicus [16]) [%] | logP [1]
CC1(c2ccc(F)cc2)O[C@@H]2CC3C4CCC5=CC(=O)CC[C@@H]5C4CC[C@]3(C)[C@]2(C(=O)CF)O1 (stereo partly drawn) | 5.48 | 65 | 4.36 | 282 |  |  |  |  |  |  |  |  |  |  |  |  | 
CC(=O)[C@@]12O[C@](C)(c3ccc(F)cc3)O[C@@H]1CC1C3CCC4=CC(=O)CC[C@]4(C)C3CC[C@@]12C (stereo partly drawn) |  | 10 | 5.52 | 53 | 0.82 | 2.18 | 3.41 | 1.3 | 3.93 | 3.08 | 6.59 | 5.76 | 3.85 | 0.47 | 1.76 | 0.56 | 
CC[C@@H]1C[C@H]2[C@@H]3CCC4=CC(=O)CC[C@@H]4[C@H]3CC[C@]2(C)[C@H]1C(=O)CO |  | 206 | 0.97 | 200 |  |  |  |  |  |  |  |  |  |  |  |  | 
CC(=O)[C@H]1CC[C@H]2[C@@H]3CCC4=CC(=O)CC[C@]4(C)[C@H]3CC[C@]12C |  | 16 | 0.83 | 13 |  |  |  |  |  |  |  |  |  |  |  |  | 
C[C@@]1(c2ccc(F)cc2)O[C@@H]2CC3C4CCC5=CC(=O)CC[C@@H]5C4CC[C@]3(C)[C@]2(C(=O)CO)O1 (stereo partly drawn) |  | 98 | 2.45 | 240 | 0.44 | 1.42 | 4.25 | 0.6 | 2.8 | 3.65 | 14 | 3.53 | 8.2 | 0.26 | 0.62 | 0.34 | 
CC(=O)[C@@]12OC(c3ccco3)O[C@@H]1CC1C3CCC4=CC(=O)CC[C@]4(C)C3CC[C@@]12C (stereo partly drawn) | 4.56 |  | 1.69 and 2.08 |  |  |  |  |  |  |  |  |  |  |  |  |  | 4.76
